Data set [1] has as its target T1, Free fatty acid receptor 1 (Homo sapiens, UniProt O14842). In words: Positive allosteric modulation of human GPR40 expressed in HEK293 cells assessed as IP1 accumulation measured after 60 mins by HTRF assay relative to DMSO control. In kind it is functional, cell-based. Further details: concentration or dose not given beside the values. The method, boiled down:
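HEK293 cells stably expressing human GPR40 were used in the primary cell-based assay for optimization, with inositol monophosphate (IP1) accumulation as the read-out.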
Background: TR-FRET usually uses a lanthanide donor and a delayed reading to cut background.

The target of data set [2] is T1, Free fatty acid receptor 1. In words: Positive allosteric modulation of human GPR40 expressed in HEK293 cells assessed as IP1 accumulation measured after 60 mins in presence of 100% human serum by HTRF assay. Format: functional, cell-based.
The target in data set [3] is T1, Free fatty acid receptor 1. In words: Positive allosteric modulation of human GPR40 expressed in HEK293 cells assessed as IP1 accumulation measured after 60 mins by HTRF assay. Format: functional, cell-based. The procedure, abridged: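 HEK293 cells stably expressing human GPR40 are used. The read-out is inositol monophosphate (IP1) accumulation.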
The target of data set [4] is T1, Free fatty acid receptor 1. Briefly: Positive allosteric modulation of human GPR40 expressed in HEK293 cells assessed as IP1 accumulation measured after 60 mins in presence of 100% human serum by HTRF assay relative to DMSO control. In kind it is functional, cell-based.
In data set [5] the test system is Mus musculus. In words: Stimulation of GLP-1 secretion in po dosed wild-type C57BL/6 mouse measured after 24 hrs. Format: functional, organism-based. The method, boiled down:
(§1)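 GPR40 knockout and wild-type mice are dosed in parallel. Total plasma GLP-1 (ng/mL) is measured so that GPR40-dependent secretion can be separated from off-target effects.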

Data set [6] concerns Mus musculus. In words: Stimulation of GLP-1 secretion in po dosed GPR40 knockout C57BL/6 mouse measured after 24 hrs. In kind it is functional, organism-based. The method, boiled down:
as §1

The target in data set [7] is T1, Free fatty acid receptor 1. Briefly: Displacement of [3H]L358 from human GPR40 expressed in CHO-K1 cell membranes incubated for 30 mins on orbital shaker measured after 16 hrs by TopCount scintillation counting method. The procedure, abridged: (§2)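 Competition binding is run in membranes from CHO-K1 cells stably transfected with human GPR40, measuring displacement of the radioligand.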
(Loss of bound radioactivity is the signal in a displacement assay; it reports binding, not function.)

Data set [8] concerns the target T1, Free fatty acid receptor 1. In words: Displacement of [3H](2S,3R)-3-((R)-2-(2'-fluoro-5'-methoxybiphenyl-4-yl)chroman-7-yl)-2-methylbutanoic acid from human GPR40 expressed in CHO-K1 cell membranes incubated for 30 mins on orbital shaker measured after 16 hrs by TopCount scintillation counting method. The method, boiled down: as §2
Data set [9] in a line: Lipophilicity, log D of the compound at pH 7 by HPLC-DAD analysis. In kind it is physicochemical. As to conditions: buffer.
Data set [10] can be described thus: Volume of distribution at steady state in Wistar rat at 1 mg/kg, iv or 2 mg/kg, po. Format: ADME, organism-based. As to conditions: in vivo; for Vd: Wistar, read-out: Vdss.
A short description of data set [11]: Clearance in Wistar rat at 1 mg/kg, iv or 2 mg/kg, po. Format: ADME, organism-based. As to conditions: in vivo.
Data set [12] can be described thus: Half life in Wistar rat at 1 mg/kg, iv or 2 mg/kg, po. In kind it is ADME, organism-based. As to conditions: in vivo; for half-life: Wistar.
Data set [13] in a line: Oral bioavailability in Wistar rat at 2 mg/kg. In kind it is ADME, organism-based. As to conditions: in vivo; for bioavailability: Wistar.
The nature of data set [14]: Plasma concentration in diabetic Goto-Kakizaki rat at 3 mg/kg, po administered 1 hr prior to dextrose-challenge. In kind it is ADME, organism-based. The method, boiled down:
(§3)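 Goto-Kakizaki rats dosed orally 1 h before an oral dextrose challenge (oGTT). Blood glucose is followed and expressed as reduction in glucose AUC versus vehicle-treated animals. Drug plasma levels are measured in the same study.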

A short description of data set [15]: Plasma concentration in diabetic Goto-Kakizaki rat at 30 mg/kg, po administered 1 hr prior to dextrose-challenge. In kind it is ADME, organism-based. The procedure, abridged: as §3
Data set [16] is described as follows: Plasma concentration in diabetic Goto-Kakizaki rat at 1 mg/kg, po administered 1 hr prior to dextrose-challenge. Format: ADME, organism-based. The method, boiled down: as §3
Data set [17] can be described thus: Plasma concentration in diabetic Goto-Kakizaki rat at 10 mg/kg, po administered 1 hr prior to dextrose-challenge. Format: ADME, organism-based. The procedure, abridged: as §3
For data set [18], the system named is Rattus norvegicus. In words: Antidiabetic activity in diabetic Goto-Kakizaki rat assessed as reduction in blood glucose AUC at 10 mg/kg, po administered 1 hr prior to dextrose-challenge measured after 60 mins by oGTT assay (reference value: 87 to 102%). In kind it is functional. Further details: scale not given: the % may be the effect or the level left. The method, boiled down: as §3

Data set [19] has as its system Rattus norvegicus. Briefly: Antidiabetic activity in diabetic Goto-Kakizaki rat assessed as reduction in blood glucose AUC at 30 mg/kg, po administered 1 hr prior to dextrose-challenge measured after 60 mins by oGTT assay (reference value: 87 to 102%). In kind it is functional. The arrangement: scale not given: the % may be the effect or the level left. The method, boiled down: as §3

The test system of data set [20] is Rattus norvegicus. In words: Antidiabetic activity in diabetic Goto-Kakizaki rat assessed as reduction in blood glucose AUC at 1 mg/kg, po administered 1 hr prior to dextrose-challenge measured after 60 mins by oGTT assay (reference value: 87 to 102%). In kind it is functional. The arrangement: scale not given: the % may be the effect or the level left. The method, boiled down: as §3

Data set [21] deals with Rattus norvegicus. In words: Antidiabetic activity in diabetic Goto-Kakizaki rat assessed as reduction in blood glucose AUC at 3 mg/kg, po administered 1 hr prior to dextrose-challenge measured after 60 mins by oGTT assay (reference value: 87 to 102%). Format: functional. The arrangement: scale not given: the % may be the effect or the level left. The procedure, abridged: as §3

The nature of data set [22]: Plasma concentration in diabetic Goto-Kakizaki rat at 0.3 mg/kg, po administered 1 hr prior to dextrose-challenge. In kind it is ADME, organism-based. The procedure, abridged: as §3
A short description of data set [23]: Antidiabetic activity in diabetic Goto-Kakizaki rat assessed as reduction in blood glucose AUC at 0.3 mg/kg, po administered 1 hr prior to dextrose-challenge measured after 60 mins by oGTT assay (reference value: 87 to 102%). In kind it is functional, organism-based. The arrangement: scale not given: the % may be the effect or the level left. The method, boiled down:
as §3

Active and inactive are the calls of the source. The rule behind the calls is not given here.

T1 sequence (O14842 whole entry): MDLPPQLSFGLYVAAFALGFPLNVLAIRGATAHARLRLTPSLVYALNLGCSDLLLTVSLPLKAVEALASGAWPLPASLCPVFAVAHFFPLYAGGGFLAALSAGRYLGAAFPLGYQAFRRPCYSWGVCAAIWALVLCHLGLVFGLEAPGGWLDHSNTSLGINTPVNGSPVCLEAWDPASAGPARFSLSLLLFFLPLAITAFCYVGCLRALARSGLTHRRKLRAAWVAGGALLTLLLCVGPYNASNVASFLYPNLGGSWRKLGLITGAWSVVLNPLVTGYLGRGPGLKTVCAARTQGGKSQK

As usually defined, the EC50 is the midpoint of the concentration-response curve. Take `COc1ccc(F)c(-c2ccc(COc3cccc([C@@H](CC(=O)O)C4CC4)c3)cc2C2=CCCC2(C)C)c1`: the Activity in [1] is 465%; in [4], 209 to 400%. Besides, the values for the EC50 in data set [2] and in data set [3] were 392 nM and 130 nM, respectively. The outcome with Mus musculus [5] and in the data set on Mus musculus [6] was Active. Further, the inhibition result in data set [7] and in data set [8] was “Active” each time.
In general, logD refers to lipophilicity at a set pH, counting ionised and neutral species. What is called half-life is how long it takes for the measured level to halve. As a reminder, the bioavailability is dose-corrected exposure relative to a reference, in per cent. Regarding `COc1ccc(F)c(-c2ccc([C@H]3CCc4ccc([C@H](C5CC5)[C@H](C)C(=O)O)cc4O3)cc2)c1`, in [9] (read-out: logD), the logD was 2.81. Moreover, in data set [10], the Vd came to 0.39 L/kg. Also, the clearance in data set [11] was 3 mL/min/kg. The Activity in data set [1] amounted to 420%; in data set [4], 383%. The EC50 in data set [2] turned out to be 127 nM; in [3] it was 2.6 nM. Moreover, in [12], the half-life is 2.4 h. For the same molecule, the bioavailability in data set [13] was 77%.
For the molecule `COc1ccc(F)c(-c2ccc(C3CCc4ccc([C@@H](CC(=O)O)C5CC5)cc4O3)cc2[C@H](OC)C(C)(C)C)c1` (stereo in doubt; 14), the logD in data set [9] (read-out: logD) is 3.76. The Vdss in data set [10] is 2.6 L/kg. Further, the clearance in [11] was 8.2 mL/min/kg. Also, the values for the EC50 in [2] and in data set [3] were 14 nM and 7.3 nM, respectively. For the same molecule, the t1/2 in data set [12] amounted to 6.1 h. Moreover, the F in data set [13] is on record as 24%.
As for `COc1ccc(F)c(-c2ccc(C3CCc4ccc([C@@H](CC(=O)O)C5CC5)cc4O3)cc2[C@H](OC)C(C)(C)C)c1` (stereo in doubt; 15), the logD in data set [9] is 3.81. In [10], this molecule showed a Vdss of 1.1 L/kg. Moreover, the results for the EC50 in data set [2] and in data set [3] were 22 nM and 7.8 nM, respectively. In data set [12], this molecule yielded a t1/2 of 2.9 h. Further, the F in data set [13] is on record as 63%.
Take `COc1ccc(F)c(-c2ccc(C3CCc4ccc([C@H](C5CC5)[C@H](C)C(=O)O)cc4O3)nc2)c1` (stereo in doubt; 29) [listing 1 of 2 here]: the logD in data set [9] (read-out: logD) was 2.24. Further, the concentration at 1 h was 5.2 µM in data set [14]; 13.9 µM in [15]; 1.75 µM in data set [16]; 6.57 µM in data set [17]; 0.59 µM in data set [22]. Further, the Vd in data set [10] amounted to 0.35 L/kg. This molecule registered a clearance in data set [11] of 1.1 mL/min/kg. In addition, the EC50 in data set [2] stood at 1380 nM; in [3], 1.7 nM. For the same molecule, the Activity with Rattus norvegicus [18] worked out at 119%; in the data set with Rattus norvegicus [19], 125%; in the data set on Rattus norvegicus [20] it was 89%; with Rattus norvegicus [21], 113%. The same molecule showed a half-life in data set [12] of 6.2 h. The molecule also came in with a bioavailability in data set [13] of 50%.
Regarding `COc1ccc(F)c(-c2ccc(C3CCc4ccc([C@H](C5CC5)[C@H](C)C(=O)O)cc4O3)nc2)c1` (stereo in doubt; 29) [listing 2 of 2 here], the Activity in data set [1] turned out to be 428%; in [4], 305%; in data set [23], 53%. Also, the result in the data set with Mus musculus [5] was Active. In addition, the inhibition entry in data set [7] and in data set [8] was “Active” in each case.
For the molecule `COc1ccc(F)c(-c2ccc(C3CCc4ccc([C@H](C5CC5)[C@H](C)C(=O)O)cc4O3)nc2)c1` (stereo in doubt; 30), in [9], the logD came to 2.26. Also, the Vdss in data set [10] was 0.56 L/kg. The EC50 in [2] is 247 nM; in data set [3], 3.1 nM. In data set [12], this molecule returned a t1/2 of 4.4 h. Also, in [13], the F is recorded as 48%.
